Read-outs that look alike come from different tables or passages of the source.
Legend:
[1] = assay type: physicochemical, mice; conditions: for Accuracy (RE, %) 25°C for 6 h / Accuracy (RE, %) Frozen for 30 days: stability in mice plasma/blood QC sample; for Accuracy (RE, %) Frozen for 30 days: −80°C; for Accuracy (RE, %) 4°C for 24 h: stability, extracted QC sample in auto-sampler
How it was run: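 Blank mouse blood spiked with analytes and vitamin C, then extracted with methanol containing daidzein internal standard (0.5 μM) by 1 min vortex. Spun at 20,000 × g for 15 min and dried under air. Three replicates per QC level were held unextracted at 25°C for 6 h, at −80°C for 30 days, or extracted in the 4°C autosampler for 24 h. Analysed by UPLC-MS/MS (C18, formic acid/acetonitrile, positive MRM); accuracy as RE.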

in vivo = assay type: in vivo, A/J mice; conditions: for AUC(0-inf) / AUC(0-t) / Cmax / Tmax / half-life: male, A/J, mouse, whole blood, po; for concentration in the PK study: A/J mice, oral XCHT 500 mg/kg, blood

Structure (SMILES) | Accuracy (RE, %) 25°C for 6 h ([1]; spiked concentration 3.9) | Accuracy (RE, %) 25°C for 6 h ([1]; spiked concentration 62.5) | Accuracy (RE, %) 25°C for 6 h ([1]; spiked concentration 500) | Accuracy (RE, %) Frozen for 30 days ([1]; spiked concentration 3.9) | Accuracy (RE, %) Frozen for 30 days ([1]; spiked concentration 62.5) | Accuracy (RE, %) Frozen for 30 days ([1]; spiked concentration 500) | Accuracy (RE, %) 4°C for 24 h ([1]; spiked concentration 3.9) | Accuracy (RE, %) 4°C for 24 h ([1]; spiked concentration 62.5) | Accuracy (RE, %) 4°C for 24 h ([1]; spiked concentration 500) | AUC(0-inf) (in vivo; 500 mg/kg) | AUC(0-t) (in vivo; 500 mg/kg) | Cmax (in vivo; 500 mg/kg) | half-life (in vivo; 500 mg/kg) | further results
CC(C)=CCC[C@](C)(O[C@@H]1O[C@H](CO)[C@@H](O)[C@H](O)[C@H]1O)[C@H]1CC[C@]2(C)[C@@H]1[C@H](O)C[C@@H]1[C@@]3(C)CC[C@H](O)C(C)(C)[C@@H]3[C@@H](O[C@@H]3O[C@H](CO)[C@@H](O)[C@H](O)[C@H]3O[C@@H]3O[C@@H](C)[C@H](O)[C@@H](O)[C@H]3O)C[C@]12C [Re, ginsenoside Re] | 10.1% | 8.8% | −0.3% | 10.4% | 9.7% | 8.9% | −5.4% | 13.76% | 9.7% | 0.045 ± 0.0289 µM·h | 0.0423 ± 0.0265 µM·h | 50.2 ± 40.1 nM | 163 ± 129 min | Tmax (in vivo; 500 mg/kg): 0.25 h; detected in the blood (in vivo; mice, oral XCHT extract 0.5 g/kg): detected
CC(C)=CCC[C@](C)(O[C@@H]1O[C@H](CO)[C@@H](O)[C@H](O)[C@H]1O)[C@H]1CC[C@]2(C)[C@@H]1[C@H](O)C[C@@H]1[C@@]3(C)CC[C@H](O[C@@H]4O[C@H](CO)[C@@H](O)[C@H](O)[C@H]4O[C@@H]4O[C@H](CO)[C@@H](O)[C@H](O)[C@H]4O)C(C)(C)[C@@H]3CC[C@]12C [Rd, Ginsenoside Rd] |  | −3.7% | −7.1% |  | 11.4% | 12.2% |  | 12.8% | 12.3% |  |  |  |  | Accuracy (RE, %) 25°C for 6 h ([1]; spiked concentration 0.488): 13.3%; Accuracy (RE, %) Frozen for 30 days ([1]; spiked concentration 0.488): 11.6%; Accuracy (RE, %) 4°C for 24 h ([1]; spiked concentration 0.488): −4%; concentration in the PK study (in vivo; time 360 min): 5.07±6.67; concentration in the PK study (in vivo; time 720 min): 6.23±7.96; concentration in the PK study (in vivo; time 1440 min): 5.20±7.64
C[C@H]1O[C@@H](O[C@H]2CC[C@@]3(C)[C@@H](CC[C@]4(C)[C@@H]3C=C[C@]35OC[C@@]6(CCC(C)(C)C[C@H]63)[C@@H](O)C[C@]54C)[C@]2(C)CO)[C@H](O)[C@@H](O[C@@H]2O[C@H](CO)[C@@H](O)[C@H](O)[C@H]2O)[C@H]1O [SSa, saikosaponin a] |  |  |  |  |  |  |  |  |  |  |  |  |  | Accuracy (RE, %) 25°C for 6 h ([1]; spiked concentration 0.39): 0.7%; Accuracy (RE, %) 25°C for 6 h ([1]; spiked concentration 6.25): −1.5%; Accuracy (RE, %) 25°C for 6 h ([1]; spiked concentration 50): 7.4%; Accuracy (RE, %) Frozen for 30 days ([1]; spiked concentration 0.39): −6.7%; Accuracy (RE, %) Frozen for 30 days ([1]; spiked concentration 6.25): 10.8%; Accuracy (RE, %) Frozen for 30 days ([1]; spiked concentration 50): 12.1%; Accuracy (RE, %) 4°C for 24 h ([1]; spiked concentration 0.39): −7.4%; Accuracy (RE, %) 4°C for 24 h ([1]; spiked concentration 6.25): 12%; Accuracy (RE, %) 4°C for 24 h ([1]; spiked concentration 50): 10.6%; concentration in the PK study (in vivo; time 5 min): 0.69±0.26; concentration in the PK study (in vivo; time 15 min): 1.17±0.88; concentration in the PK study (in vivo; time 30 min): 1.02±0.75; concentration in the PK study (in vivo; time 60 min): 1.15±0.77; concentration in the PK study (in vivo; time 120 min): 0.85±0.51
CC1(C)[C@@H](O)CC[C@]2(C)[C@H]3C(=O)C=C4[C@@H]5C[C@@](C)(C(=O)O)CC[C@]5(C)CC[C@@]4(C)[C@]3(C)CC[C@@H]12 [GA, glycyrrhetinic acid] | 2.1% | 1.6% | 8.1% | 6.9% | 14.0% | 13.5% | 5.4% | 12% | 14.6% | 3.3 ± 1.18 µM·h | 3.3 ± 1.18 µM·h | 263 ± 87.3 nM | 286 ± 116 min | Cmax (in vivo; 0.5 g/kg): 263 ± 87.3 nM; Tmax (in vivo; 0.5 g/kg): 7.25 ± 5.5 h
